Test results taken from ChEMBL document CHEMBL3774386, “Synthesis and structure activity relationship investigation of triazolo[1,5-a]pyrimidines as CB2 cannabinoid receptor inverse agonists” (Eur J Med Chem, 2016).

Tests used:
[1] = biological target: T1, Cannabinoid receptor 2 (Homo sapiens, UniProt P34972); experiment: Inverse agonist activity at human CB2 receptor transfected in CHO cells assessed as increase in forksolin stimulated cAMP production at 10 uM by scintillation counting analysis relative to control; format: functional, cell-based
T1 sequence (P34972 whole entry): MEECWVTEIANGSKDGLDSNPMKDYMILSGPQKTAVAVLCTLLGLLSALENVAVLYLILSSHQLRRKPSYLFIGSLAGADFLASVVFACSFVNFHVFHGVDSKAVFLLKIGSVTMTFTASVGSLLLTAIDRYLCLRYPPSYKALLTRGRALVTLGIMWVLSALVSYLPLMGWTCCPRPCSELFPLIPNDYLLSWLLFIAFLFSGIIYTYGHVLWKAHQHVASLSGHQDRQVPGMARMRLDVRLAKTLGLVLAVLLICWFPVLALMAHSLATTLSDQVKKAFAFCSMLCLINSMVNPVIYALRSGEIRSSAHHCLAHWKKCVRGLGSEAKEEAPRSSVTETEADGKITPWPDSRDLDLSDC

[2] = biological target: T1, Cannabinoid receptor 2; experiment: Inverse agonist activity at human CB2 receptor transfected in CHO cells assessed as increase in forksolin stimulated cAMP production at 1 uM by scintillation counting analysis relative to control; format: functional, cell-based
[3] = biological target: Cannabinoid receptor 1 (Homo sapiens, UniProt P21554); experiment: Displacement of [3H]CP-55,940 from human CB1 receptor expressed in CHO cell membranes after 90 mins by scintillation counting analysis
Chain of Cannabinoid receptor 1 (P21554 whole entry): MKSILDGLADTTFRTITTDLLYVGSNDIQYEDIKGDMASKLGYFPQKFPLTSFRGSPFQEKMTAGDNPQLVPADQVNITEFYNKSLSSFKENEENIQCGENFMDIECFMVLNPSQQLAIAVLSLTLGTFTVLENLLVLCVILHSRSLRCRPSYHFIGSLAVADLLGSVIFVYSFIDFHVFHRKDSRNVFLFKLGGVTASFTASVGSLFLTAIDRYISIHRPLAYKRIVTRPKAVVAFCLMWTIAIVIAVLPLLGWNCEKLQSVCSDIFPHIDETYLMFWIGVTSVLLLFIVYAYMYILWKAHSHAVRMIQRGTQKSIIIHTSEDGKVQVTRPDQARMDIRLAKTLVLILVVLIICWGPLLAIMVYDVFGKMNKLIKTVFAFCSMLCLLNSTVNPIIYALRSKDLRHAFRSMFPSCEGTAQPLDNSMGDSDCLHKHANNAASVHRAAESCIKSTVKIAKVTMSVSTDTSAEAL

[4] = biological target: T1, Cannabinoid receptor 2; experiment: Inverse agonist activity at human CB2 receptor transfected in CHO cells assessed as increase in forksolin stimulated cAMP production by scintillation counting analysis; format: functional, cell-based
Outline: (§1)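 Human CB2-transfected CHO cells detached with trypsin, 1 × 10^6 cells/assay, with forskolin and compound over a concentration curve. cAMP measured by [3H]-cAMP competition: 150 min at 4 °C, charcoal, centrifugation, supernatant counted. Expressed as % increase of forskolin-stimulated cAMP and fitted for EC50; three independent experiments in duplicate.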

[5] = tested on: CHO; experiment: Selectivity ratio of Ki for human CB1 receptor expressed in CHO cell membranes to Ki for human CB2 receptor expressed in CHO cell membranes; format: cell-based
Outline: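 CHO membranes with human CB1 or CB2 in 50 mM Tris-HCl, 0.5% BSA, pH 7.4, 5 mM MgCl2, with 1 mM (CB1) or 2.5 mM (CB2) EDTA. Competition against 0.5 nM [3H]CP-55,940 at 30 °C for 90 min (CB1) or 60 min (CB2). GF/C filtration, scintillation counting. Ki from IC50 by Cheng–Prusoff; mean ± SEM, n = 4.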

[6] = biological target: T1, Cannabinoid receptor 2; experiment: Antagonist activity at human CB2 receptor transfected in CHO cells assessed as inhibition of WIN 55,212-2 mediated suppression of forksolin induced cAMP production by scintillation counting analysis; format: functional, cell-based
Outline: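 Human CB2-transfected CHO cells, 1 × 10^6 cells/assay, forskolin-stimulated, with WIN 55,212-2 (20 nM) plus compound over a concentration range. cAMP read by [3H]-cAMP competition: 150 min at 4 °C, charcoal separation, scintillation counting. IC50 derived from reversal of the WIN 55,212-2 inhibition; mean ± SEM of three experiments in duplicate.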

[7] = biological target: T1, Cannabinoid receptor 2; experiment: Displacement of [3H]CP-55,940 from human CB2 receptor expressed in CHO cell membranes after 60 mins by scintillation counting analysis
[8] = biological target: T1, Cannabinoid receptor 2; experiment: Partial agonist activity at human CB2 receptor transfected in CHO cells assessed as forksolin stimulated cAMP production by scintillation counting analysis relative to control; format: functional, cell-based; outline: as §1

| Structure (SMILES) | Emax [1] | Emax [2] | Ki [3] | EC50 [4] | Ratio Ki [5] | IC50 [6] | Ki [7] | Emax [8] |
| --- | --- | --- | --- | --- | --- | --- | --- | --- |
| CCCCCn1cc(C(=O)NC23CC4CC(CC(C4)C2)C3)c(=O)n2nc(N(C)Cc3ccccc3)nc12 | 132% | 53% | > 10 µM | 0.453 µM | > 476 | 0.029 µM | 0.021 µM |  |
| CCCCCn1cc(C(=O)NC23CC4CC(CC(C4)C2)C3)c(=O)n2nc(-c3ccc(OC)cc3)nc12 | 132% | 53% | 3.72 µM | 0.858 µM | 79 | 0.128 µM | 0.047 µM |  |
| CCCCCn1cc(C(=O)NC23CC4CC(CC(C4)C2)C3)c(=O)n2nc(C)nc12 | 132% | 53% | 0.471 µM | 2.08 µM | 1 | 0.865 µM | 0.383 µM |  |
| C=CCN(CC=C)c1nc2n(CCCCC)cc(C(=O)NC34CC5CC(CC(C5)C3)C4)c(=O)n2n1 |  |  | > 10 µM |  | > 63 |  | 0.158 µM |  |
| CCCCCn1cc(C(=O)NC23CC4CC(CC(C4)C2)C3)c(=O)n2nc(-c3ccco3)nc12 | 132% | 53% | 1.17 µM | 0.771 µM | 26 | 0.124 µM | 0.045 µM |  |
| CCCCCn1cc(C(=O)NC23CC4CC(CC(C4)C2)C3)c(=O)n2nc(-c3cccnc3)nc12 |  |  | > 10 µM |  | > 44 |  | 0.228 µM |  |
| CCCCCn1cc(C(=O)NC2CCCCCC2)c(=O)n2nc(N3CCN(C)CC3)nc12 |  |  | > 10 µM |  | > 10 |  | 0.982 µM |  |
| C=CCN(CC=C)c1nc2n(CCCCC)cc(C(=O)NC3CCCCC3)c(=O)n2n1 |  |  | > 10 µM |  | > 7 |  | 1.35 µM |  |
| CCCCCn1cc(C(=O)NC23CC4CC(CC(C4)C2)C3)c(=O)n2nc(-c3ccc(Cl)cc3)nc12 | 223% |  | 5.22 µM | 0.637 µM | 462 | 0.0246 µM | 0.0113 µM |  |
| CCCCCn1cc(C(=O)NC2CCCCC2)c(=O)n2nc(-c3ccccc3)nc12 | 132% | 53% | 3.21 µM | 0.756 µM | 75 | 0.111 µM | 0.043 µM |  |
| CCCCCn1cc(C(=O)NC2CCCCC2)c(=O)n2nc(-c3ccc(Cl)cc3)nc12 |  |  | 4.72 µM |  | 40 |  | 0.117 µM |  |
| CCCCCn1cc(C(=O)NC2CCCCC2)c(=O)n2nc(-c3ccc(OC)cc3)nc12 |  |  | 5.85 µM |  | 61 |  | 0.096 µM |  |
| CCCCCn1cc(C(=O)NC2CCCCCC2)c(=O)n2nc(N3CCOCC3)nc12 |  |  | > 10 µM |  | > 18 |  | 0.566 µM |  |
| CCCCCn1cc(C(=O)NC23CC4CC(CC(C4)C2)C3)c(=O)n2nc(-c3ccc(C)cc3)nc12 | 256% |  | 1.52 µM | 0.652 µM | 223 | 0.0126 µM | 0.0068 µM |  |
| CCCCCn1cc(C(=O)NC23CC4CC(C)(CC(C)(C4)C2)C3)c(=O)n2nc(-c3ccccc3)nc12 | 243% |  | 0.653 µM | 0.489 µM | 77 | 0.0184 µM | 0.0084 µM |  |
| CCCCCn1cc(C(=O)NC23CC4CC(C)(CC(C)(C4)C2)C3)c(=O)n2ncnc12 | 132% | 53% | 0.622 µM | 0.088 µM | 25 |  | 0.025 µM | 60% |
| CCCCCn1cc(C(=O)NC2CCCCCC2)c(=O)n2ncnc12 |  |  | 0.717 µM |  | 1 |  | 0.514 µM |  |
| Cc1c(C(=O)c2cccc3ccccc23)c2cccc3c2n1[C@H](CN1CCOCC1)CO3 | 132% | 53% |  |  |  |  |  |  |
| CCCCCn1cc(C(=O)NC2CCCCCC2)c(=O)n2nc(-c3ccccc3)nc12 | 132% | 53% | 2.48 µM | 0.849 µM | 52 | 0.142 µM | 0.048 µM |  |
| CCCCCn1cc(C(=O)NC2CCCCC2)c(=O)n2nc(-c3ccc(C)cc3)nc12 | 132% | 53% | > 10 µM | 0.464 µM | > 323 | 0.079 µM | 0.031 µM |  |
| CCCCCn1cc(C(=O)NC2CCCCCC2)c(=O)n2nc(-c3ccc(C)cc3)nc12 | 132% | 53% | 6.35 µM | 0.393 µM | 289 | 0.064 µM | 0.022 µM |  |
| CCCCCn1cc(C(=O)NC23CC4CC(CC(C4)C2)C3)c(=O)n2nc(N3CCOCC3)nc12 | 132% | 53% | > 10 µM | 0.67 µM | 140 | 0.162 µM | 0.053 µM |  |
| CCCCCn1cc(C(=O)NC2CCCCC2)c(=O)n2nc(N3CCOCC3)nc12 |  |  | > 10 µM |  |  |  | > 10 µM |  |
| CCCCCn1cc(C(=O)NC2CCCCC2)c(=O)n2nc(SC)nc12 |  |  | > 10 µM |  | > 14 |  | 0.716 µM |  |
| CCCCCn1cc(C(=O)NC23CC4CC(CC(C4)C2)C3)c(=O)n2nc(SC)nc12 | 132% | 53% | > 10 µM | 0.494 µM | > 213 | 0.139 µM | 0.047 µM |  |
| CCCCCn1cc(C(=O)NC2CCCCC2)c(=O)n2nc(C)nc12 |  |  | 0.488 µM |  | 1 |  | 0.674 µM |  |
| CCCCCn1cc(C(=O)NC23CC4CC(CC(C4)C2)C3)c(=O)n2ncnc12 | 132% | 53% |  |  | 36 |  |  | 57% |
| CCCCCn1cc(C(=O)NC23CC4CC(CC(C4)C2)C3)c(=O)n2nc(-c3ccccc3)nc12 | 132% | 53% |  | 0.161 µM | 146 | 0.0086 µM |  |  |
| CCCCCn1cc(C(=O)NC2CCCCC2)c(=O)n2nc(N(C)Cc3ccccc3)nc12 |  |  | > 10 µM |  | > 7 |  | 1.33 µM |  |
| CCCCCn1cc(C(=O)NC2CCCCC2)c(=O)n2nc(N3CCN(C)CC3)nc12 |  |  | > 10 µM |  | > 188 |  | > 10 µM |  |
